High-throughput results deposited in PubChem by SRMLSC.
Lung fibro prol: antiproliferative effect on LL 47 fibroblasts – human, LL 47 cells, CellTiter-Glo luminescence, primary screen. 85,000 compounds, 1.1% hits. viability, % at 10 µM. LL 47 human lung fibroblast viability, ATP luminescence; active compounds read low;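 active = viability at or below 50% in the single dose screen; inactive = viability above 50%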;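 also: compound exposure lasted 72 h before the ATP readout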
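Material: human lung fibroblast line LL 47, low passage; Evaluation: viability percentage against median untreated-cell control; Buffer or medium: 15% FBS in IMEM; Incubation: 72 h compound exposure at 37 °C after overnight plating; Dosing: 0.1% DMSO in all compound wells; Measured by: CellTiter-Glo luminescence.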
HUVEC inhibit: inhibitors of HUVEC proliferation, primary screen, cell-based, 384-well; CellTiter-Glo luminescence, 72 h; active compounds read low; viability, % at 10 µM (by protocol); 86,000 compounds, 1.1% hits;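 active = viability at or below 30%; inactive = viability above 30%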
bCat KO growth: primary screen for growth suppressors in beta-catenin knockout HCT116 cells (colon tumor, human); HCT116 beta-catenin knockout viability, CellTiter-Glo, 60 h; active compounds read low; viability, % at 10 µM; 140,000 compounds, 1.5% hits;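 active = viability at or under a set limit, the compound median less 4 SD, cut at about 6% in these data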
H69AR growth 86K: proliferation blockers of H69AR lung cancer cells, primary screen, cell-based, human, 86K library; H69AR lung tumor viability, ATP luminescence, 72 h; active compounds read low; AID 598, 2007; 85,000 compounds, 6% hits; viability, % at 10 µM;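 active = viability at or below 40%; inactive = viability above 40%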;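 also: multidrug resistant small cell line overexpressing MRP-1 efflux transporter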
HCT116 PTEN-null: growth suppression of PTEN-null HCT116, primary screen, cell-based, CellTiter-Glo | HCT116 PTEN-null viability, 60 h; active compounds read low | viability, % at 10 µM | 140,000 compounds, 1.2% hits | AID 827, 2007;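 active = viability at or below a set limit, 4 SD under the median of all tested compounds, cut at about 3.7% in these data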;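 also: PTEN knockout HCT116 line with beta catenin targeted HCT116 as companion control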
Hits are given with their value; 0 = inactive; - = not tested or not shown. Only a selection was taken, and hits are over-represented in it overall.

SMILES | Lung fibro prol | HUVEC inhibit | bCat KO growth | H69AR growth 86K | HCT116 PTEN-null
CCC1CCCCN1C(=O)COC(=O)c1ccc(S(=O)(=O)N2CCOCC2)cc1 (centres undefined) | 0 | 0 | 0 | 0 | 0
CCOc1ccc(OCC)c(NC(=O)CC2Oc3ccccc3NC2=O)c1 (centres undefined) | 0 | 0 | 0 | 0 | 0
CCOC(=O)C1=C(c2ccccc2)Nc2ncnn2C1c1cc(OC)ccc1OC (centres undefined) | 0 | 0 | 0 | 39 | 0
COc1ccc(N/N=C(\C=N\O)C(=O)c2ccc(OC)cc2)cc1 | 0 | 38 | 0 | 26 | 0
CCN(CC)CCn1c(=N)n(CCOc2ccccc2)c2ccccc21 | 33 | 0 | 0 | 10 | 0
Cn1c(C(O)c2ccc(Cl)cc2)nc(Cl)c1Cl (centres undefined) | - | 0 | 0 | 0 | 0
CC(=O)Nc1ccccc1C(=O)C(=O)Nc1cccc(C(=O)NC2CC2)c1 | - | - | 0 | - | 0
O=C(CCC1N=C2c3ccccc3N=C(SCc3ccc(Cl)cc3)N2C1=O)NCc1ccco1 (centres undefined) | 0 | 0 | 0 | 0 | 0
COc1ccc(CCNC(=O)C2CCN(Cc3nc(-c4ccccc4F)oc3C)CC2)cc1OC | 0 | 0 | 0 | 0 | 0
O=C(NC1CCCCC1)N(Cc1cc2cc3c(cc2[nH]c1=O)OCCO3)C1CCCCC1 | 0 | 0 | 0 | 36 | 0
COc1cccc(/C=N/NC(=O)c2ccc([N+](=O)[O-])cc2Cl)c1O | - | - | 5.6 | - | 0
Cc1ccc(-c2nc3ccccc3s2)cc1S(=O)(=O)N1CCCC1 | 0 | 0 | 0 | 32.4 | 0
CC1=NOC(=O)/C1=C/c1ccc(-c2ccc(Cl)cc2)o1 | 8.7 | 0 | 0 | 2.5 | 0
O=S1(=O)c2ccccc2N=NN1Cc1ccc(Cl)c(Cl)c1 | 8.7 | 0 | 0 | 1.6 | 0
O=C(c1ccc(-c2ccccc2)cc1)N1CCC(C(=O)N2CCCC2)CC1 | 0 | 0 | 0 | 0 | 0
NNC(=O)CNC(=O)c1cccc(Br)c1 | - | - | 0 | - | 0
COc1ccc(C(=O)CCN2CCCCCC2)cc1 | - | - | 1.2 | - | 1.3
Cc1ccc2[nH]c(=O)c(C3C(C#N)=C(N)Oc4c3ccc3cccnc43)cc2c1 (centres undefined) | 0 | 4.9 | 0 | 10.5 | 0
CC(NC(=O)c1cc(-c2ccc3c(c2)OCO3)nc2ccccc12)C(C)(C)C (centres undefined) | 0 | 0 | 0 | 16 | 0
COc1ccc(C(=O)c2coc3ccc(O)c(CN(C)C)c23)cc1 | 0 | 0 | 0 | 0 | 0
CCOC(=O)C1=C(Cc2ccc(C)cc2)C(=O)c2ccccc2C1=O | 0 | 17.5 | 0 | 2.0 | 0
COc1ccc(CC(=S)N2CCOCC2)cc1 | - | - | 0 | - | 0
COc1ccc(OCCNC(=O)c2ccccc2OCC(=O)N2CCCCC2)cc1 | 0 | 0 | 0 | 31 | 0
C=CCn1c(SCc2c(C)noc2C)nc2sc(C)c(C)c2c1=O | 0 | 0 | 0 | 20 | 0
CCOC(=O)c1c(NC(=O)CSc2nnc(CNc3ccc(F)cc3)o2)sc(C)c1C | 0 | 0 | 0 | 0 | 0
SMILES | Lung fibro prol | HUVEC inhibit | bCat KO growth | H69AR growth 86K | HCT116 PTEN-null
COc1ccc(S(=O)(=O)Cc2ccc(C(=O)N3CCN(c4cc(Cl)ccc4C)CC3)o2)cc1 | 0 | 0 | 0 | 0 | 0
N=c1c(-c2nc3ccccc3[nH]2)cc(C(=O)c2cccs2)nn1-c1ccc(Cl)cc1 | 0 | 24 | - | 7.4 | -
Cc1ccnc(Sc2ccc([N+](=O)[O-])cc2[N+](=O)[O-])n1 | - | - | 5.2 | - | 0
Cc1ccc2[nH]c(=O)c(C(c3nnnn3C3CCCC3)N(Cc3cccnc3)Cc3ccco3)cc2c1 (centres undefined) | 0 | 0 | 0 | 0 | 0
CC(C)(C)NC(=O)NC(=O)COC(=O)C1CC(=O)N(Cc2ccccc2)C1 (centres undefined) | 0 | 0 | 0 | 0 | 0
CCN1CCc2c(C#N)c(N3CCOCC3)nc(NCc3ccccc3)c2C1 | 0 | 0 | 0 | 0 | 0
CCC(C)Nc1nc(OC(C(F)(F)F)C(F)(F)F)nc(OC(C(F)(F)F)C(F)(F)F)n1 (centres undefined) | 0 | 0 | 0 | 0 | 0
CCOC(=O)c1ccc(NC(=O)C2CCCN(S(=O)(=O)c3ccc(F)cc3)C2)cc1 (centres undefined) | 0 | 0 | 0 | 19.5 | 0
Nc1nnnn1/N=C/c1cccc(Oc2ccccc2)c1 | 0 | 0 | 0 | 0 | 0
COC(=O)/C(=C/Nc1cccc2ccccc12)[N+](=O)[O-] | 0 | 0 | 0 | 27 | 0
c1coc(CNc2ncnc3sc4c(c23)CCCCC4)c1 | 0 | 0 | 0 | 0 | 0
COc1ccc(CNC(=O)c2c(N)n(CCCN3CCOCC3)c3nc4ccccc4nc23)cc1 | 0 | 7.0 | 1.4 | 1.2 | 1.7
N#C/C(=C/c1ccc(-c2ccc(S(N)(=O)=O)cc2)o1)c1nc2ccccc2s1 | - | - | 1.5 | - | 1.8
COC(=O)c1c(C(=O)OC)n(CCCN)c2ccc(C)cc12 | 0 | 0 | 0 | 0 | 0
COc1ccc(C(=O)Nc2nncs2)cc1S(=O)(=O)N1CC(c2ccccc2)CC1=O (centres undefined) | 0 | 0 | 0 | 0 | 0
CC(=O)c1nn(-c2cccc(Br)c2)cc1C(=O)c1ccc2ccccc2c1 | - | - | 3.7 | - | 0
Cc1nc(C)c2c(=O)cc(-c3ccccc3)[nH]c2n1 | 0 | 0 | 0 | 31 | 0
Cc1nn2c(N3CCN(C4CCCC4)CC3)cc(C(C)(C)C)nc2c1-c1ccccc1 | 0 | 0 | 0 | 0 | 0
Cc1ccc(C)c(/C=C/C(=O)c2ccccc(=O)c2O)c1 | - | - | 0 | - | 0
CCCOC(=O)c1ccc(Nc2nc(C)cc(=O)[nH]2)cc1 | 0 | 0 | 0 | 17 | 0
COc1cc(C(=O)Nc2sc3c(c2C#N)CCN(C(C)=O)C3)cc(OC)c1OC | 0 | 0 | 0 | 23 | 0
COc1cc(/C=N/N(C)c2ccccc2)cc(Cl)c1O | 0 | 0 | 0 | 16 | 0
Cc1nc(NCc2ccco2)c2c3c(sc2n1)CCC3 | 0 | 21 | 0 | 0 | 0
O=C(CCC1CCCCC1)Nc1ccccc1O | 0 | 0 | 0 | 0 | 0
CC1=C(C)CS(=O)N(S(=O)(=O)c2ccccc2)C1 (centres undefined) | 40 | 0 | 0 | 1.8 | 0
SMILES | Lung fibro prol | HUVEC inhibit | bCat KO growth | H69AR growth 86K | HCT116 PTEN-null
c1ccc(C(CN2CCOCC2)c2ccccc2)cc1 | 0 | 0 | 0 | 0 | 0
CNC(=O)c1ccc(Oc2ccc(C(=O)NC)cc2)cc1 | 0 | 0 | 0 | 0 | 0
CCOC(=O)c1c(CN2CCN(c3ccccc3)CC2)oc2ccc(O)cc12 | 0 | 27 | 0 | 31 | 0
Cc1ccc(-n2sc3ccccc3c2=O)cc1S(=O)(=O)N1CCCCC1 | 49 | 0 | 0 | 1.5 | 0
COc1cc(OC)cc(C(=O)Nc2cc(NC(=O)c3ccco3)ccc2OC)c1 | 0 | 0 | 0 | 37 | 0
Cc1ccc2nc(NCCCN3CCOCC3)c(C=NCCCN3CCOCC3)c(=O)n2c1 | 0 | 0 | 0 | 0 | 0
Cc1ccc(-c2nc3n(n2)Cc2ccccc2-3)cc1 | 0 | 0 | 0 | 0 | 0
COc1cccc(-c2cc(C(=O)Nc3cccnc3)no2)c1 | 0 | 0 | 0 | 0 | 0
O=C(Cc1ccccc1)NCCCN1CCN(CCCNC(=O)Cc2ccccc2)CC1 | 0 | 0 | 0 | 0 | 0
COc1ccc(N2C(=O)CC(Sc3nnc(-c4ccccc4)o3)C2=O)cc1 (centres undefined) | 2.2 | 0 | 0 | 1.4 | 0
COc1cc(SC#N)ccc1N=Cc1c(C)[nH]n(-c2ccc(C)c(C)c2)c1=O | - | - | 0.8 | - | 0.3
